Laboratory results from ChEMBL document CHEMBL4765308, “N-alkylpiperidine carbamates as potential anti-Alzheimer's agents” (Eur J Med Chem, 2020).
pIC50: −log10 of the molar value.

Key:
Cholinesterase = Cholinesterase (Homo sapiens, UniProt P06276); experiment: Inhibition of human BuchE using butyrylthiocholine iodide as substrate preincubated for 30 mins followed by substrate addition by Ellman's method
[1] = biological target: T1, Amine oxidase [flavin-containing] B (Homo sapiens, UniProt P27338); experiment: Inhibition of human recombinant microsomal MAO-B expressed in baculovirus-infected BTI-TN-5B1-4 cells assessed as inhibition of H2O2 production using p-tyramine as substrate preincubated for 15 mins followed by substrate addition by Amplex Red reagent based fluorescence analysis
T1 sequence (P27338 whole entry): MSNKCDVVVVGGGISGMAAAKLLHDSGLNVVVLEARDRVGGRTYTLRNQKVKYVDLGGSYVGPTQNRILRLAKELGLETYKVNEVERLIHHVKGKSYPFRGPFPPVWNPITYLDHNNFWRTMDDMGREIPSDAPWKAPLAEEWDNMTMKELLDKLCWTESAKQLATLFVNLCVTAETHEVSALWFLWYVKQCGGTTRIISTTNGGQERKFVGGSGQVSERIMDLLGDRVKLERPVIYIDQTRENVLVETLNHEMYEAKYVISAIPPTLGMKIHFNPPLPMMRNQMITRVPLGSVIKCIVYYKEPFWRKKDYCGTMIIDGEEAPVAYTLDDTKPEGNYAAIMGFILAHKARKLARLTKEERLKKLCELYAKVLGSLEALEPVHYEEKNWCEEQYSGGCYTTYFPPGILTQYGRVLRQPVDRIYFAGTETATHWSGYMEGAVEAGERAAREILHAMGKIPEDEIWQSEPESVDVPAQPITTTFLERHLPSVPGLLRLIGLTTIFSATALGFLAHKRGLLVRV
Outline: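 Recombinant human MAO-A or MAO-B (insect-cell microsomes) preincubated with compound 15 min at 37 °C in 50 mM sodium phosphate, pH 7.4, 0.05% Triton X-114. Reaction started with 1 mM p-tyramine, 250 µM Amplex Red and 2 U/mL HRP (final concentrations). Resorufin fluorescence (ex 530/em 590 nm) followed for 20 min at 37 °C, duplicates. Blank-corrected residual activity; IC50 from a four-parameter Hill fit.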

Acetylcholinesterase = Acetylcholinesterase (Homo sapiens, UniProt P22303); experiment: Inhibition of human AChE using acetylthiocholine iodide as substrate preincubated with enzyme for 30 mins followed by substrate addition by Ellman's method
[2] = biological target: T2, Amine oxidase [flavin-containing] A (Homo sapiens, UniProt P21397); experiment: Inhibition of human recombinant microsomal MAO-A expressed in baculovirus-infected BTI-TN-5B1-4 cells assessed as inhibition of H2O2 production using p-tyramine as substrate preincubated for 15 mins followed by substrate addition by Amplex Red reagent based fluorescence analysis
T2 sequence (P21397 whole entry): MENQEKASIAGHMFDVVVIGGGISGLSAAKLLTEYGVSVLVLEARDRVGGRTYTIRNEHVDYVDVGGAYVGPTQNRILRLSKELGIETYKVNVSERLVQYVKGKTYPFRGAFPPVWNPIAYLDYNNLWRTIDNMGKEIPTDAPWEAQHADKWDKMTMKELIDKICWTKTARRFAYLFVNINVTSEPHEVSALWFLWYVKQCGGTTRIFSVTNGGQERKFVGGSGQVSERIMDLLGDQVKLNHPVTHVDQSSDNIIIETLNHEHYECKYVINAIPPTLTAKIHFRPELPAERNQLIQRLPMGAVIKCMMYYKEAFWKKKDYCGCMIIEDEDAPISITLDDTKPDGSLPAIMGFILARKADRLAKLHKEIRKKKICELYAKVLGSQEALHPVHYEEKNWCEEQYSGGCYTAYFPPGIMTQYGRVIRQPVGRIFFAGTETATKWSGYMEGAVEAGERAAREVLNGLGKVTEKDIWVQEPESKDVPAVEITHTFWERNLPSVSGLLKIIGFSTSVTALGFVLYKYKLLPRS

Chain of Acetylcholinesterase (P22303 whole entry): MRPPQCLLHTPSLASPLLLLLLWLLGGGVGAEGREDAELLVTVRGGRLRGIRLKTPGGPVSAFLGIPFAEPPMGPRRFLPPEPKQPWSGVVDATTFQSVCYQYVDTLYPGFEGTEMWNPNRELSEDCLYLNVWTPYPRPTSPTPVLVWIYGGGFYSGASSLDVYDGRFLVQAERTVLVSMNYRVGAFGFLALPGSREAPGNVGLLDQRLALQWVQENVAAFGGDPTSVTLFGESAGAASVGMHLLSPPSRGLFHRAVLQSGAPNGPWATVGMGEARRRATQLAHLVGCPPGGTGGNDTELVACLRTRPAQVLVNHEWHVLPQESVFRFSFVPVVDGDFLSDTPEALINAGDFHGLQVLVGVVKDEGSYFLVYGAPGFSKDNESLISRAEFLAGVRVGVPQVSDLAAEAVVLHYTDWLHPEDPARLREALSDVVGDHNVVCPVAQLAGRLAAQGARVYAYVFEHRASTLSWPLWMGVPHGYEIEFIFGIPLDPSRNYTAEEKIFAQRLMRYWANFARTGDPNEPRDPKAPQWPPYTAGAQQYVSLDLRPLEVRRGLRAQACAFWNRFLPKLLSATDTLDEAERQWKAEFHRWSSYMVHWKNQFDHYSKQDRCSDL
Chain of Cholinesterase (P06276 whole entry): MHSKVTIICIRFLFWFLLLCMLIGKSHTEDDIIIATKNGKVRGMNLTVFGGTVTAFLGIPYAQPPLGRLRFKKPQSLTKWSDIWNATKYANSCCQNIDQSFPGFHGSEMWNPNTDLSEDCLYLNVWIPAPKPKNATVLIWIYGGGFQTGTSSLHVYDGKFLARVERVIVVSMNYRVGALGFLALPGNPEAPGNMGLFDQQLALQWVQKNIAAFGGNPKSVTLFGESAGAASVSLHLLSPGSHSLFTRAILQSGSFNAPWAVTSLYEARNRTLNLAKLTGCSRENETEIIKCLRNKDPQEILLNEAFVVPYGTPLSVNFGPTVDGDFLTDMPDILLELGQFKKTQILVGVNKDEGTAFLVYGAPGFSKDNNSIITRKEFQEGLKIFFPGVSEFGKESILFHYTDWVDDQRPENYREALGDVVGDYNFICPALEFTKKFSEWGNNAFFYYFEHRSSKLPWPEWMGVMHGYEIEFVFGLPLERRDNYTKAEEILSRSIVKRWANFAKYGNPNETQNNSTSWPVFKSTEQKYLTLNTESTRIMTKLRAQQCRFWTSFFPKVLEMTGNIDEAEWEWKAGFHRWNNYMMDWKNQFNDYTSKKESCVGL

Compound | pIC50 (Cholinesterase) | pIC50 [1] | pIC50 (Acetylcholinesterase) | pIC50 [2]
C#CCN1CCCC(CO)C1 (configuration not stated) | < 4.00 | < 4.00 | < 4.00 | < 4.00
C#CCN1CCC(CO)CC1 | < 4.00 | < 4.00 | < 4.00 | < 4.00
CC(C)c1ccc(NC(=O)OCC2CCCN(C3Cc4ccccc4C3)C2)cc1 (configuration not stated) | 6.35 | < 4.00 | 4.73 | < 4.00
OCC1CCN(Cc2ccccc2)CC1 | < 4.00 | < 4.00 | < 4.00 | < 4.00
C#CCN1CCCC(OC(=O)N(C)CC)C1 (configuration not stated) | < 4.00 | < 4.00 | < 4.00 | < 4.00
C#CCN1CCC(OC(=O)N(C)CC)CC1 | 4.94 | < 4.00 | < 4.00 | < 4.00
C#CCN1CCC(COC(=O)Nc2ccccc2)CC1 | 4.84 | 4.99 | < 4.00 | < 4.00
C#CCN1CCCC(COC(=O)Nc2ccc(C(C)C)cc2)C1 (configuration not stated) | 4.75 | 5.54 | < 4.00 | < 4.00
CCN(C)C(=O)OC1CCCN(C2Cc3ccccc3C2)C1 (configuration not stated) | 5.01 | < 4.00 | < 4.00 | < 4.00
OC1CCN(C2Cc3ccccc3C2)CC1 | < 4.00 | < 4.00 | < 4.00 | < 4.00
C#CCN1CCCC(COC(=O)N(C)CC)C1 (configuration not stated) | < 4.00 | < 4.00 | < 4.00 | < 4.00
O=C(Nc1ccccc1)OC1CCN(C2Cc3ccccc3C2)CC1 | 4.74 | < 4.00 | 4.72 | < 4.00
CC(C)c1ccc(NC(=O)OC2CCN(Cc3ccccc3)CC2)cc1 | 5.76 | < 4.00 | < 4.00 | < 4.00
OC1CCCN(Cc2ccccc2)C1 (configuration not stated) | < 4.00 | < 4.00 | < 4.00 | < 4.00
C#CCN1CCC(OC(=O)Nc2ccccc2)CC1 | 4.72 | < 4.00 | < 4.00 | < 4.00
C#CCN1CCC(COC(=O)N(C)CC)CC1 | < 4.00 | < 4.00 | < 4.00 | < 4.00
CCN(C)C(=O)OCC1CCN(Cc2ccccc2)CC1 | 4.34 | < 4.00 | 4.14 | < 4.00
C#CCN1CCCC(OC(=O)Nc2ccc(C(C)C)cc2)C1 (configuration not stated) | < 4.00 | 4.14 | < 4.00 | < 4.00
C#CCN1CCC(O)CC1 | < 4.00 | < 4.00 | < 4.00 | < 4.00
CC(C)c1ccc(NC(=O)OCC2CCCN(Cc3ccccc3)C2)cc1 (configuration not stated) | 6.93 | < 4.00 | 4.82 | < 4.00
C#CCN1CCCC(O)C1 (configuration not stated) | < 4.00 | < 4.00 | < 4.00 | < 4.00
CCN(C)C(=O)OC1CCN(C2Cc3ccccc3C2)CC1 | 4.39 | < 4.00 | < 4.00 | < 4.00
C#CCN1CCC(COC(=O)Nc2ccc(C(C)C)cc2)CC1 | 4.61 | 6.50 | < 4.00 | < 4.00
CC(C)c1ccc(NC(=O)OC2CCCN(Cc3ccccc3)C2)cc1 (configuration not stated) | 5.49 | 4.53 | < 4.00 | < 4.00
O=C(Nc1ccccc1)OCC1CCCN(Cc2ccccc2)C1 (configuration not stated) | 6.28 | 4.40 | 4.17 | < 4.00
C#CCN1CCCC(OC(=O)Nc2ccccc2)C1 (configuration not stated) | 4.07 | < 4.00 | < 4.00 | < 4.00
CC(C)c1ccc(NC(=O)OCC2CCN(C3Cc4ccccc4C3)CC2)cc1 | < 4.00 | < 4.00 | 5.39 | < 4.00
OCC1CCCN(C2Cc3ccccc3C2)C1 (configuration not stated) | < 4.00 | < 4.00 | < 4.00 | < 4.00
